Measured values from ChEMBL document CHEMBL5696442, “Discovery of type II inhibitors of TGFβ-activated kinase 1 (TAK1) and mitogen-activated protein kinase kinase kinase kinase 2 (MAP4K2)” (J Med Chem, 2015).

Key:
Type in all cases: cell-based
[1] = target: Cyclin-dependent kinase 9 (Homo sapiens) (UniProt P50750); experiment: Inhibition of CDK9 Lys2 labeling site in human A-375 cells at 5 uM by KiNativ Profiling analysis relative to control
Procedure, shortened: (§1)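 Live A375 melanoma cells were treated with compound at 5 or 0.5 μM. The cells were then lysed, and the lysates were labeled with a lysine-reactive ATP or ADP-biotin acyl probe (KiNativ). Inhibition is the compound's protection of each kinase labeling-site peptide from probe labeling, relative to untreated control.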

[2] = target: Tyrosine-protein kinase Yes (Homo sapiens) (UniProt P07947); experiment: Inhibition of YES ACT labeling site in human A-375 cells at 5 uM by KiNativ Profiling analysis relative to control
Tyrosine-protein kinase Yes (Homo sapiens), sequence (P07947 2-543 limits assumed): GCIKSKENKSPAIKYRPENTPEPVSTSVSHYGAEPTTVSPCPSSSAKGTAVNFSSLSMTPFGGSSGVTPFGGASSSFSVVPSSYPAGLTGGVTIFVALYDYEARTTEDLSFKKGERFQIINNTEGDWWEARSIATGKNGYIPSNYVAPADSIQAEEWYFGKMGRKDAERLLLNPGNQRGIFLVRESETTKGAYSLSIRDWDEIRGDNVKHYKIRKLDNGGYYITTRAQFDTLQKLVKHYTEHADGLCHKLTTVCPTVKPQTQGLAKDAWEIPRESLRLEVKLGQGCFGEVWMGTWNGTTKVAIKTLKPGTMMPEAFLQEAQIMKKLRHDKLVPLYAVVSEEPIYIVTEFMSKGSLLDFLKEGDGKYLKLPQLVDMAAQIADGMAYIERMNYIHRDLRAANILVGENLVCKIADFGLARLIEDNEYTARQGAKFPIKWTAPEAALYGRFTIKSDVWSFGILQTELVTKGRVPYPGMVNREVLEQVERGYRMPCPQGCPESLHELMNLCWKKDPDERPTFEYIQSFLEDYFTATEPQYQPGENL

[3] = target: Serine/threonine-protein kinase B-raf (Homo sapiens, UniProt P15056); experiment: Inhibition of BRAF Lys2 labeling site in human A-375 cells at 5 uM by KiNativ Profiling analysis relative to control
Serine/threonine-protein kinase B-raf, sequence (P15056 whole entry): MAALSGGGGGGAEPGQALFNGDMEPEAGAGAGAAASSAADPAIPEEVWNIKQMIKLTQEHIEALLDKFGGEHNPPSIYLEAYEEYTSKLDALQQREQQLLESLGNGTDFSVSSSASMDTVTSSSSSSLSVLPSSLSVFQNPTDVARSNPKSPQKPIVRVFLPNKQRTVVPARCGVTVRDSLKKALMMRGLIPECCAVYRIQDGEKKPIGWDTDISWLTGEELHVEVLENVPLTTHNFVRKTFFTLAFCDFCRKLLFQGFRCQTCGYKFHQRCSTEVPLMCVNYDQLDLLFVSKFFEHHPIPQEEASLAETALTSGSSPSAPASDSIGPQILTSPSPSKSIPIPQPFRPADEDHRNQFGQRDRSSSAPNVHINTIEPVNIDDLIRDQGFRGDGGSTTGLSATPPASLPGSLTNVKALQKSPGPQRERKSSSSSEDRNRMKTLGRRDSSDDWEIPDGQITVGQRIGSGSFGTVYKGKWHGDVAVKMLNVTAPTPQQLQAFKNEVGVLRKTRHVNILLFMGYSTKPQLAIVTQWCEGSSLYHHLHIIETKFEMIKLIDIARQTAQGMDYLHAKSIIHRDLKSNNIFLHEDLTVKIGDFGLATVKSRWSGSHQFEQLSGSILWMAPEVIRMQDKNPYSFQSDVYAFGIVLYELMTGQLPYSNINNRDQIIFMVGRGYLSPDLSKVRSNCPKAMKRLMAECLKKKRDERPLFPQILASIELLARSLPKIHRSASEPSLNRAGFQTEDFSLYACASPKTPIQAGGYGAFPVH
Procedure, shortened: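 Live A375 melanoma cells were treated with compound at 5 or 0.5 μM, then lysed. The lysates were labeled with a lysine-reactive ATP or ADP-biotin probe. Kinase protection from probe labeling was measured by KiNativ.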

[4] = target: T1, Aurora kinase C (Homo sapiens) (UniProt Q9UQB9); experiment: Inhibition of AurC ATP Loop labeling site in human A-375 cells at 0.05 uM by KiNativ Profiling analysis relative to control
T1 sequence (whole entry): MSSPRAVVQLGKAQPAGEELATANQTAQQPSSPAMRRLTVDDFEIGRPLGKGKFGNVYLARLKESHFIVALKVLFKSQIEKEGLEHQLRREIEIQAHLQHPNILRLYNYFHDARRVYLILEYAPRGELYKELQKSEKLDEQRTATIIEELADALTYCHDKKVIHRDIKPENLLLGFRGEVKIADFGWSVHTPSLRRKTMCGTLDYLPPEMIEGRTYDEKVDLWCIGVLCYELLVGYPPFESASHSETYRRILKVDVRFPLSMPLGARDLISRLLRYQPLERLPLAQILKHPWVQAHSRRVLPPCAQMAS

[5] = target: T2, Serine/threonine-protein kinase Chk1 (Homo sapiens) (UniProt O14757); experiment: Inhibition of CHK1 Lys2 labeling site harbouring DIKPENLLLDER in human A-375 cells at 0.5 uM by KiNativ Profiling analysis relative to control; procedure, shortened: as §1
T2 sequence (whole entry): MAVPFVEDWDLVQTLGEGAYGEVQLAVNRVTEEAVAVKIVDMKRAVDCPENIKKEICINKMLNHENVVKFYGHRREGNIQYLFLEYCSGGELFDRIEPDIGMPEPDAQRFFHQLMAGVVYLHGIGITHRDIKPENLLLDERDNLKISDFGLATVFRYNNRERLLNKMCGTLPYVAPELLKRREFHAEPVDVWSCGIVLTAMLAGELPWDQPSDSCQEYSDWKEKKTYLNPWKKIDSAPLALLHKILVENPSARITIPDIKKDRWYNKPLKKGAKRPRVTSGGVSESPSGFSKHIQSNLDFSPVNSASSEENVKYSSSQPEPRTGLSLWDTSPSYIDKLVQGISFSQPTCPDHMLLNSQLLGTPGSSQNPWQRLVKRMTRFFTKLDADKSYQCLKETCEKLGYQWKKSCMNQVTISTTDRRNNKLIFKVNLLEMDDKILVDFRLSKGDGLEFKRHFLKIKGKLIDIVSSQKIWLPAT

[6] = target: Serine/threonine-protein kinase 32C (Homo sapiens) (UniProt Q86UX6); experiment: Inhibition of YANK3 Lys2 labeling site in human A-375 cells at 5 uM by KiNativ Profiling analysis relative to control
Serine/threonine-protein kinase 32C (Homo sapiens), sequence (Q86UX6 whole entry): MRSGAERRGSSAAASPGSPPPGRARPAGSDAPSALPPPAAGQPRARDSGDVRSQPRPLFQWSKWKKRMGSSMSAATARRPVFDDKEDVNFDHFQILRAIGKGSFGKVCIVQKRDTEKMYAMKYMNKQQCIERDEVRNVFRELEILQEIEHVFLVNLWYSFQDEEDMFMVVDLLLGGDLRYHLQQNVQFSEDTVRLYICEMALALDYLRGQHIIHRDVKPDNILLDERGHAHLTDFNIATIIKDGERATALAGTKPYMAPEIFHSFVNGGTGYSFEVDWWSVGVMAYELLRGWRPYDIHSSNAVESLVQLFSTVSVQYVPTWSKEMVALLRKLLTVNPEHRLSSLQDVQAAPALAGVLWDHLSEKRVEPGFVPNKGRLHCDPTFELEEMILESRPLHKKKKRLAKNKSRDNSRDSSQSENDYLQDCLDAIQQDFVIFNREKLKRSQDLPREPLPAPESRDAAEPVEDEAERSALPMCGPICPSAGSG

[7] = target: Serine/threonine-protein kinase 26 (Homo sapiens) (UniProt Q9P289); experiment: Inhibition of MST4 Lys2 labeling site in human A-375 cells at 5 uM by KiNativ Profiling analysis relative to control
Serine/threonine-protein kinase 26 (Homo sapiens), sequence (Q9P289 2-416 limits assumed): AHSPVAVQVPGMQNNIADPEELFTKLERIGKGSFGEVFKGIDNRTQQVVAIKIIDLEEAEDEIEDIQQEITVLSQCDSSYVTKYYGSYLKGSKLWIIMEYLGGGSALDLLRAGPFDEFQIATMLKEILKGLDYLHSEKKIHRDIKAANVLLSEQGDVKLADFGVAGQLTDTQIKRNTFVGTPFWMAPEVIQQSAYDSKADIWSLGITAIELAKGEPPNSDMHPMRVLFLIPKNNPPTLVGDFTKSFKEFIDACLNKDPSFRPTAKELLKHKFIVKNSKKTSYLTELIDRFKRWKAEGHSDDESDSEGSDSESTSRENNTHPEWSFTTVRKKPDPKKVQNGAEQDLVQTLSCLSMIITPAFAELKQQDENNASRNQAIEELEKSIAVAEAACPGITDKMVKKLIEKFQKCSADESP

[8] = target: Mitogen-activated protein kinase 8 (Homo sapiens, UniProt P45983); experiment: Inhibition of JNK1 Lys2 labeling site in human A-375 cells at 5 uM by KiNativ Profiling analysis relative to control
Mitogen-activated protein kinase 8, sequence (P45983 whole entry): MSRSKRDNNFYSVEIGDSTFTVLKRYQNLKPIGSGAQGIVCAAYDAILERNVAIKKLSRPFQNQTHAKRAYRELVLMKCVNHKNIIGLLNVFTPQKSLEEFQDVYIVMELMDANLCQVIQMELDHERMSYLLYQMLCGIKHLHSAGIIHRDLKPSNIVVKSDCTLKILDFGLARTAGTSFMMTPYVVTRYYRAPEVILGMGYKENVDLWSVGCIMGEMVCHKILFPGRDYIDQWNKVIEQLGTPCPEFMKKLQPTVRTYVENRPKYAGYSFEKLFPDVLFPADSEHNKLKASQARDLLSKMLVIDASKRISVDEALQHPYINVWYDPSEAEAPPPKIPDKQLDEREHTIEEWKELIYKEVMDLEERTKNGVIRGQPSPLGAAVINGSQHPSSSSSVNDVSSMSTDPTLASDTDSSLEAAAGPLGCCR

[9] = target: Cyclin-dependent kinase 2 (Homo sapiens) (UniProt P24941); experiment: Inhibition of CDK2 Lys1 labeling site in human A-375 cells at 0.05 uM by KiNativ Profiling analysis relative to control
[10] = target: T3, Serine/threonine-protein kinase Nek9 (Homo sapiens) (UniProt Q8TD19); experiment: Inhibition of NEK9 ACT labeling site in human A-375 cells at 0.05 uM by KiNativ Profiling analysis relative to control
T3 sequence (whole entry): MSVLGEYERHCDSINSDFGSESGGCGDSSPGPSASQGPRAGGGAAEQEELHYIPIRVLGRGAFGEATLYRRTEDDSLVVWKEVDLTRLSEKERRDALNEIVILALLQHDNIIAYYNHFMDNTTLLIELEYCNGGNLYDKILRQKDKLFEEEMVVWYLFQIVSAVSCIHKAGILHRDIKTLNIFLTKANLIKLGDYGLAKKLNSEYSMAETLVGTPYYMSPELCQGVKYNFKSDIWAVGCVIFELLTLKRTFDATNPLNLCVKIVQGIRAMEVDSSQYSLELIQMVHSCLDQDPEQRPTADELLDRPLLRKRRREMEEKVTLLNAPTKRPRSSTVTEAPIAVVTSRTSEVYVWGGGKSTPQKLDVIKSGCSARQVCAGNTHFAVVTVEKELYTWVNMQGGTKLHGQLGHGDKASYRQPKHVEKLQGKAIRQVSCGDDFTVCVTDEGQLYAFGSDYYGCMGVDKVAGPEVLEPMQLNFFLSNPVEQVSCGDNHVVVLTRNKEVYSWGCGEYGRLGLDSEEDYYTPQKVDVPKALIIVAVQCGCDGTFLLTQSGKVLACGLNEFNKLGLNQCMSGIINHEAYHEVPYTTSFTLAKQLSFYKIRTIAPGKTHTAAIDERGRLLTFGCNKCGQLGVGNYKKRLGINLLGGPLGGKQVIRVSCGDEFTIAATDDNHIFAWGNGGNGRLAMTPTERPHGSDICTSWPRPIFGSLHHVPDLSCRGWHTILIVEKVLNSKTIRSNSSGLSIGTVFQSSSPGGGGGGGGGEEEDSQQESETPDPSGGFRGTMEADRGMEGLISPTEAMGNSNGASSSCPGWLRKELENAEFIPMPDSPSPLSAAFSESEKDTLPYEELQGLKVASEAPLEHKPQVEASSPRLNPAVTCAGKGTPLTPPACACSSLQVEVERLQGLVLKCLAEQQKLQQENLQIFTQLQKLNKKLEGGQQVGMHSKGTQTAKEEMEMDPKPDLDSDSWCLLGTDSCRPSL

Cyclin-dependent kinase 9 (Homo sapiens), sequence (P50750 whole entry): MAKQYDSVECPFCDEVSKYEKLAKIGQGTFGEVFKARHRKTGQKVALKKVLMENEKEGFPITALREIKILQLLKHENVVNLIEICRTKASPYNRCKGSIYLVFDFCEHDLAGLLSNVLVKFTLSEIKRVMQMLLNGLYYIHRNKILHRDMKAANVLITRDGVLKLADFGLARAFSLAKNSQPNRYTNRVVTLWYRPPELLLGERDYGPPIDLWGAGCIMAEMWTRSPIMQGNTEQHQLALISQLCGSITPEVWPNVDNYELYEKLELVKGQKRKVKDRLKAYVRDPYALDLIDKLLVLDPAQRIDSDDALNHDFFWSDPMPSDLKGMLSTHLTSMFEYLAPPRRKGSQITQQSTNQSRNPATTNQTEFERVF

Row | Structure (SMILES) | inhibition [1] [%] | inhibition [2] [%] | inhibition [3] [%] | inhibition [4] [%] | inhibition [5] [%] | inhibition [6] [%] | inhibition [7] [%] | inhibition [8] [%] | inhibition [9] [%] | inhibition [10] [%]
1 | CCN1CCN(Cc2ccc(NC(=O)c3ccc(C)c(/C=C/c4cnc5[nH]ccc5c4OC)c3)cc2C(F)(F)F)CC1 | 1.2 | > 99 | 61.5 | 14.1 | 19.4 | 12.7 | 20.9 | 76.9 | 13.8 | -4.6
2 | CCN1CCN(Cc2ccc(NC(=O)c3ccc(C)c(Oc4ccnc5[nH]ccc45)c3)cc2C(F)(F)F)CC1 | 19.2 | 89.6 | 66.8 | 32.5 | 45.2 | 16.2 | 15.4 | 90.3 | 16.1 | 8.1
